The text below walks through data of ChEMBL document CHEMBL4339256, “Antibacterial Salinaphthoquinones from a Strain of the Bacterium Salinispora arenicola Recovered from the Marine Sediments of St. Peter and St. Paul Archipelago, Brazil” (2019).

In test [1] the test system is Enterococcus faecalis. Kind of test: Antimicrobial activity against vancomycin-resistant Enterococcus faecalis ATCC 51212 assessed as inhibition of microbial growth incubated for 24 hrs by broth microdilution assay. The class given is functional. In a few lines:
(§1)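 Strains pre-grown on Mueller Hinton agar 24 h at 35 ± 2 °C aerobically; colonies suspended in 0.85% NaCl, then diluted in Mueller Hinton broth to a final 5 × 10^5 CFU/mL. Broth microdilution per CLSI (2015) with 2-fold serial compound dilutions; rifampicin positive control. Incubated as above; MIC read as lowest concentration with no visible growth.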
(In broth dilution the organism is exposed to a series of concentrations in liquid medium.)

Test [2] deals with Enterococcus faecalis. Description: Antimicrobial activity against Enterococcus faecalis ATCC 29212 assessed as inhibition of microbial growth incubated for 24 hrs by broth microdilution assay. The class given is functional. A digest of the protocol:
(§2)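 Strains first grown on Mueller Hinton agar 24 h at 35 ± 2 °C, aerobic. Colonies were suspended in sterile 0.85% (w/v) NaCl and diluted into Mueller Hinton broth to a final 5 × 10^5 CFU/mL. Broth microdilution followed CLSI (2015), with 2-fold serial dilutions of compound and rifampicin as positive control. Plates were incubated under the same conditions. MIC was read as the lowest concentration with no visible growth.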

The test system of test [3] is Staphylococcus aureus. Kind of test: Antimicrobial activity against Staphylococcus aureus ATCC 29213 assessed as inhibition of microbial growth incubated for 24 hrs by broth microdilution assay. The class given is functional. A digest of the protocol:
as §2

For test [4], the system named is Staphylococcus aureus. Description: Antimicrobial activity against methicillin-resistant Staphylococcus aureus ATCC 43300 assessed as inhibition of microbial growth incubated for 24 hrs by broth microdilution assay. The class given is functional. In a few lines: as §1
The subject of the next test is Escherichia coli. Kind of test: Antimicrobial activity against Escherichia coli ATCC 25922 assessed as inhibition of microbial growth incubated for 24 hrs by broth microdilution assay. The class given is functional, organism-based. In a few lines: as §2

The source made the active and inactive calls. No cut-off for these calls is given here.

In general, MIC refers to the lowest concentration that inhibits growth of the organism. For `Cc1cc2c(c(O)c1O)C(=O)C=C(N)C2=O`, the MIC result with Enterococcus faecalis [1], in the test on Staphylococcus aureus [3], in the test on Staphylococcus aureus [4] and with Escherichia coli was “inactive” each time. Moreover, the MIC in the test with Enterococcus faecalis [2] (ATCC 29212, 24 h) was found to be 16 µg/mL.
Regarding `Cc1cc(C)c(=O)oc1-c1c(O)c(C)cc2c1C(=O)C(N)=CC2=O`, the MIC result in the test with Enterococcus faecalis [1], with Staphylococcus aureus [3] and with Staphylococcus aureus [4] was “inactive” each time. For the same compound, in the test on Enterococcus faecalis [2] (ATCC 29212, 24 h), the MIC was 125 µg/mL.
As for `Cc1cc(C)c(=O)oc1-c1c(O)c(C)cc2c1C(=O)C=C(N)C2=O`, the MIC worked out at 125 µg/mL in the test with Enterococcus faecalis [1] (ATCC 51212, 24 h); 16 µg/mL with Enterococcus faecalis [2] (ATCC 29212, 24 h); 31 µg/mL with Staphylococcus aureus [3] (ATCC 29213, 24 h); 62 µg/mL in the test on Staphylococcus aureus [4] (ATCC 43300, 24 h). For the same compound, the MIC entry in the test with Escherichia coli was “inactive”.
With `Cc1cc2c(c(C(=O)[C@@H](C)C3OC4[C@H](C)C(OC(=O)[C@H]4C)C3C)c1O)C(=O)C=C(N)C2=O` (stereo partly specified), the MIC entry in the test with Enterococcus faecalis [1], in the test on Enterococcus faecalis [2], in the test with Staphylococcus aureus [3] and with Staphylococcus aureus [4] was “inactive” each time.
For the compound `CO[C@H]1/C=C/O[C@@]2(C)Oc3c(C)c(O)c4c(O)c(c(/C=N/N5CCN(C)CC5)c(O)c4c3C2=O)NC(=O)/C(C)=C\C=C\[C@H](C)[C@H](O)[C@@H](C)[C@@H](O)[C@@H](C)[C@H](OC(C)=O)[C@@H]1C` [RIFAMPIN], the minimum inhibitory concentration (MIC) in the test on Enterococcus faecalis [1] (ATCC 51212, 24 h) was ≤ 0.03 µg/mL; in the test on Enterococcus faecalis [2] (ATCC 29212, 24 h), ≤ 0.03 µg/mL; with Staphylococcus aureus [3] (ATCC 29213, 24 h) it was ≤ 0.03 µg/mL; in the test on Staphylococcus aureus [4] (ATCC 43300, 24 h), ≤ 0.03 µg/mL.
As to `CC(=O)CC1(C)Oc2c(C)cc3c(c2C1=O)C(=O)C=C(N)C3=O` (stereo unspecified), the MIC in the test on Enterococcus faecalis [1] (ATCC 51212, 24 h) came to 125 µg/mL; in the test on Enterococcus faecalis [2] (ATCC 29212, 24 h), 125 µg/mL; in the test on Staphylococcus aureus [3] (ATCC 29213, 24 h) it was 125 µg/mL; with Staphylococcus aureus [4] (ATCC 43300, 24 h), 125 µg/mL.
